Results on 23 compounds are retold here after ChEMBL document CHEMBL1133735, “Synthesis, in vitro anti-breast cancer activity, and intracellular decomposition of amino acid methyl ester and alkyl amide phosphoramidate monoesters of 3'-azido-3'-deoxythymidine (AZT)” (J Med Chem, 2000).

The subject of data set [1] is CCRF-CEM. Description: Tested for intracellular levels of AZT phosphate against CEM cell lines. It is filed as functional, Homo sapiens. An outline of the steps:
(§1)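 About 1.5×10^6 MCF-7 or 3×10^6 CEM cells exposed to 100 µM compound for 17 h, then medium removed. Phosphorylated fractions (phosphates plus phosphoramidate) dephosphorylated with potato acid phosphatase in potassium hydrogen phthalate buffer, 4 h at 37 °C, dried, reconstituted in FPIA buffer; AZT quantified by RIA and phosphorylated amounts extrapolated. Reported as pmol per million cells.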

In data set [2] the test system is CCRF-CEM. Description: Cytotoxic activity against CEM cell lines. Type of data set: functional, Homo sapiens.
For data set [3], the system named is MCF7. Description: Cytotoxic activity against MCF-7 cell lines. Type of data set: functional, Homo sapiens. An outline of the steps: (§2)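 MCF-7 cells kept in RPMI 1640 with 10% heat-inactivated FBS, penicillin and streptomycin; 5×10^4 to 6×10^4 cells per well dosed with compound in PBS at final 0.001, 0.01, 0.1, 1, 10 and 100 µM; 48 h at 37 °C, 10% CO2. Brief trypsin release, viable cells counted by trypan blue exclusion; triplicate, untreated wells as control. CC50 = concentration giving 50% growth reduction versus control.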

The test system of data set [4] is MCF7. Put plainly: Tested for intracellular levels of AZT phosphate against MCF-7 cell lines. Type of data set: functional, Homo sapiens. The method, boiled down:
as §1

Data set [5] is described as follows: Partition coefficient (logP). Type of data set: physicochemical. The conditions noted are these: octanol/water. The method, boiled down: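 Octanol and water pre-equilibrated (shaken 6 h, stood overnight); ~0.5 mg compound added, shaken 1 h at room temperature, centrifuged 1 h at 1000 rpm, left 30 h to equilibrate. Each phase read by UV absorbance, concentration from extinction coefficients via Beer-Lambert using standard curves over 2-300 µM. Duplicate or triplicate; mean of two values within 15%.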

For data set [6], the system named is CCRF-CEM. Description: Tested for intracellular levels of phosphoramidate against CEM cell lines. Type of data set: functional, Homo sapiens. The method, boiled down:
as §1

In data set [7] the test system is MCF7. Put plainly: Tested for intracellular levels of phosphoramidate against MCF-7 cell lines. It is filed as functional, Homo sapiens. The method, boiled down:
as §1

Data set [8] relates to MCF7. Description: In vitro cytotoxic concentration required to reduce MCF-7 cell growth by 50%. Type of data set: functional. The conditions noted are these: Homo sapiens. An outline of the steps:
as §2

The structures appear in SMILES notation.

Turning to `Cc1cn([C@H]2C[C@H](N=[N+]=[N-])[C@@H](CO)O2)c(=O)[nH]c1=O` [ZIDOVUDINE], the Amount in data set [1] is given as 810.9 pM (10e6*cells)-1; in data set [4], 2658.4 pM (10e6*cells)-1. In addition, the Cytotoxicity in data set [2] worked out at 14.3 µM; in data set [3], 0.008 µM.

Turning to `COC(=O)[C@H](Cc1ccccc1)NP(=O)(O)OC[C@H]1O[C@@H](n2cc(C)c(=O)[nH]c2=O)C[C@@H]1N=[N+]=[N-]`, the logP in data set [5] was -1.84. The Amount in data set [1] was 120.7 pM (10e6*cells)-1; in data set [6], 7.8 pM (10e6*cells)-1; in data set [4], 221 pM (10e6*cells)-1; in data set [7] it was 295 pM (10e6*cells)-1. The Cytotoxicity in data set [2] is >100 µM; in data set [3] it was 0.4 µM. This compound gave a CC50 in data set [8] of 0.4 µM.

Take `CNC(=O)[C@@H](NP(=O)(O)OC[C@H]1OC(n2cc(C)c(=O)[nH]c2=O)C[C@H]1N=[N+]=[N-])C(C)C` (stereo not given in full): in data set [5], the lipophilicity (logP) is -1.64. In data set [8], this compound registered a half-maximal cytotoxic concentration (CC50) of 2.2 µM.

As to `CNC(=O)[C@H](Cc1c[nH]c2ccccc12)NP(=O)(O)OC[C@H]1OC(n2cc(C)c(=O)[nH]c2=O)C[C@H]1N=[N+]=[N-]` (stereo not given in full), in data set [5], the logP was -1.38. In data set [8], half-maximal cytotoxicity (CC50) was put at 0.016 µM.

For `COC(=O)[C@@H](Cc1ccccc1)NP(=O)(O)OC[C@H]1O[C@@H](n2cc(C)c(=O)[nH]c2=O)C[C@@H]1N=[N+]=[N-]`, the logP in data set [5] was -1.33. For the same compound, in data set [8], the CC50 was > 100 µM.

Take `Cc1cn(C2C[C@@H](N=[N+]=[N-])[C@@H](COP(=O)(O)N[C@@H](Cc3c[nH]c4ccccc34)C(=O)NC3CCCCC3)O2)c(=O)[nH]c1=O` (stereo not given in full): the lipophilicity (logP) in data set [5] is -0.914. This compound yielded a half-maximal cytotoxic concentration (CC50) in data set [8] of 16 µM.

Take `Cc1cn(C2C[C@@H](N=[N+]=[N-])[C@@H](COP(=O)(O)N[C@@H](Cc3c[nH]c4ccccc34)C(=O)NC(C)C)O2)c(=O)[nH]c1=O` (stereo not given in full): the logP in data set [5] was -1.3. Besides, the CC50 in data set [8] was > 100 µM.

`COC(=O)[C@H](Cc1ccc(O)cc1)NP(=O)(O)OC[C@H]1OC(n2cc(C)c(=O)[nH]c2=O)C[C@H]1N=[N+]=[N-]` (stereo not given in full): in data set [5], the logP was -1.59. This compound came in with a cytotoxic concentration (CC50) in data set [8] of 10 µM.

For the compound `CNC(=O)CNP(=O)(O)OC[C@H]1O[C@@H](n2cc(C)c(=O)[nH]c2=O)C[C@@H]1N=[N+]=[N-]`, the log partition coefficient (logP) in data set [5] was -1.15. Half-maximal cytotoxicity in data set [8] (CC50) was put at 5 µM.

With `Cc1cn(C2C[C@@H](N=[N+]=[N-])[C@@H](COP(=O)(O)N[C@@H](Cc3c[nH]c4ccccc34)C(=O)NC3CC3)O2)c(=O)[nH]c1=O` (stereo not given in full), the lipophilicity (logP) in data set [5] is -1.39. This compound also showed a 50% cytotoxic concentration (CC50) in data set [8] of 90 µM.

Take `CNC(=O)[C@H](Cc1ccc(O)cc1)NP(=O)(O)OC[C@H]1OC(n2cc(C)c(=O)[nH]c2=O)C[C@H]1N=[N+]=[N-]` (stereo not given in full): the lipophilicity (logP) in data set [5] is -1.38. The half-maximal cytotoxic concentration (CC50) in data set [8] is > 100 µM.

Take `COC(=O)CNP(=O)(O)OC[C@H]1OC(n2cc(C)c(=O)[nH]c2=O)C[C@H]1N=[N+]=[N-]` (stereo not given in full): in data set [5], the lipophilicity (logP) was -1.24. Further, the CC50 in data set [8] is > 100 µM.

Regarding `CNC(=O)[C@H](C)NP(=O)(O)OC[C@H]1OC(n2cc(C)c(=O)[nH]c2=O)C[C@H]1N=[N+]=[N-]` (stereo not given in full), the logP in data set [5] is -1.21. Further, the cytotoxic concentration (CC50) in data set [8] is > 100 µM.

Take `COC(=O)[C@H](C)NP(=O)(O)OC[C@H]1OC(n2cc(C)c(=O)[nH]c2=O)C[C@H]1N=[N+]=[N-]` (stereo not given in full): the lipophilicity (logP) in data set [5] is -1.25. In addition, the half-maximal cytotoxic concentration (CC50) in data set [8] was determined as 5.8 µM.

As for `COC(=O)[C@H](CC(C)C)NP(=O)(O)OC[C@H]1OC(n2cc(C)c(=O)[nH]c2=O)C[C@H]1N=[N+]=[N-]` (stereo not given in full), the log partition coefficient (logP) in data set [5] was -1.5. Also, the CC50 in data set [8] was > 100 µM.

Turning to `CNC(=O)[C@H](CC(C)C)NP(=O)(O)OC[C@H]1OC(n2cc(C)c(=O)[nH]c2=O)C[C@H]1N=[N+]=[N-]` (stereo not given in full), in data set [5], the logP is -1.52. Also, the 50% cytotoxic concentration (CC50) in data set [8] is > 100 µM.

In the case of `COC(=O)[C@H](Cc1c[nH]c2ccccc12)NP(=O)(O)OC[C@H]1O[C@@H](n2cc(C)c(=O)[nH]c2=O)C[C@@H]1N=[N+]=[N-]`, the log partition coefficient (logP) in data set [5] is -0.686. Further, the Amount is recorded as 115.8 pM (10e6*cells)-1 in data set [1], 14.6 pM (10e6*cells)-1 in data set [6], 196.5 pM (10e6*cells)-1 in data set [4] and 213.6 pM (10e6*cells)-1 in data set [7]. The Cytotoxicity was >100 µM in data set [2] and 0.059 µM in data set [3]. The compound also displayed a 50% cytotoxic concentration (CC50) in data set [8] of 0.059 µM.

Turning to `COC(=O)[C@@H](Cc1c[nH]c2ccccc12)NP(=O)(O)OC[C@H]1O[C@@H](n2cc(C)c(=O)[nH]c2=O)C[C@@H]1N=[N+]=[N-]`, the logP in data set [5] is -1.36. Further, the CC50 in data set [8] is > 100 µM.

Consider `COC(=O)[C@@H](NP(=O)(O)OC[C@H]1OC(n2cc(C)c(=O)[nH]c2=O)C[C@H]1N=[N+]=[N-])C(C)C` (stereo not given in full), for which the logP in data set [5] is -1.56. Further, the CC50 in data set [8] was 6 µM.

With `CNC(=O)[C@H](Cc1ccccc1)NP(=O)(O)OC[C@H]1OC(n2cc(C)c(=O)[nH]c2=O)C[C@H]1N=[N+]=[N-]` (stereo not given in full), the logP in data set [5] was -1.49. In data set [8], the 50% cytotoxic concentration (CC50) is 1.4 µM.

For `CNC(=O)[C@@H](Cc1ccccc1)NP(=O)(O)OC[C@H]1OC(n2cc(C)c(=O)[nH]c2=O)C[C@H]1N=[N+]=[N-]` (stereo not given in full), the logP in data set [5] was -1.7. Further, the CC50 in data set [8] was > 100 µM.

Consider `CNC(=O)[C@@H](Cc1c[nH]c2ccccc12)NP(=O)(O)OC[C@H]1OC(n2cc(C)c(=O)[nH]c2=O)C[C@H]1N=[N+]=[N-]` (stereo not given in full), for which the log partition coefficient (logP) in data set [5] is -1.89. For the same compound, the CC50 in data set [8] is > 100 µM.

On to `CCNC(=O)[C@H](Cc1c[nH]c2ccccc12)NP(=O)(O)OC[C@H]1OC(n2cc(C)c(=O)[nH]c2=O)C[C@H]1N=[N+]=[N-]` (stereo not given in full), for which the log partition coefficient (logP) in data set [5] was -1.53. The cytotoxic concentration (CC50) in data set [8] was > 100 µM.
